Results taken from ChEMBL document CHEMBL4715682, “Potent trifluoromethoxy, trifluoromethylsulfonyl, trifluoromethylthio and pentafluorosulfanyl containing (1,3,4-oxadiazol-2-yl)benzamides against drug-resistant Gram-positive bacteria” (RSC Med Chem, 2020).
≈ marks a conversion by molar mass, not a printed value. Calls of active or inactive are those of the source. The rule behind the calls is not given here.

Legend:
Staphylococcus aureus [1] = assay: Antibacterial activity against methicillin-resistant Staphylococcus aureus ATCC 33592 assessed as inhibition of visible bacterial growth incubated for 18 to 20 hrs by CLSI method; assay type: functional; conditions: time 18-20 hrs
Outline: (§1)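 CLSI broth microdilution. Strains grown aerobically overnight on tryptic soy agar at 37 °C, adjusted to 0.5 McFarland and diluted in cation-adjusted Mueller–Hinton broth to about 5×10^5 CFU/mL. Compounds and control drugs serially diluted across the plate. Incubated aerobically at 37 °C for 18-20 h. MIC is the lowest concentration with no visible growth.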

Staphylococcus aureus [2] = assay: Antibacterial activity against Staphylococcus aureus ATCC 25923 assessed as inhibition of visible bacterial growth incubated for 18 to 20 hrs by CLSI method; assay type: functional; conditions: time 18-20 hrs; outline: as §1
Staphylococcus aureus [3] = assay: Antibacterial activity against methicillin-resistant Staphylococcus aureus NRS 119 assessed as inhibition of visible bacterial growth incubated for 18 to 20 hrs by CLSI method; assay type: functional; conditions: time 18-20 hrs; outline: as §1
Enterococcus faecalis [4] = assay: Antibacterial activity against vancomycin- resistant Enterococcus faecalis ATCC 51299 assessed as inhibition of visible bacterial growth incubated for 18 to 20 hrs by CLSI method; assay type: functional; conditions: time 18-20 hrs; outline: as §1
Staphylococcus aureus [5] = assay: Antibacterial activity against methicillin-sensitive Staphylococcus aureus NRS 107 assessed as inhibition of visible bacterial growth incubated for 18 to 20 hrs by CLSI method; assay type: functional; conditions: time 18-20 hrs; outline: as §1
Acinetobacter baumannii = assay: Antibacterial activity against Acinetobacter baumannii ATCC 19606 RW4 assessed as inhibition of visible bacterial growth at 16 ug/ml incubated for 18 to 20 hrs by CLSI method; assay type: functional, organism-based; conditions: ATCC 19606 = CIP 70.34 = JCM 6841 RW4, dose 16.0 µg/ml, time 18-20 hrs; outline: as §1
[6] = Hemolytic activity in human RBC at 128 ug/ml incubated for 60 mins relative to control; assay type: ADME, cell-based, Erythrocyte; conditions: red blood cells (erythrocytes), dose 128 µg/ml, read-out: Activity
Outline: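 Single-donor human erythrocytes as a 5% v/v suspension in PBS. Compounds serially diluted in PBS, in triplicate, and incubated with RBCs at 37 °C for 60 min. PBS served as the negative control and Triton-X as the positive control. Samples spun at 4,000 rpm for 5 min and supernatant absorbance read at 540 nm. Percent hemolysis = 100×(sample−negative)/(positive−negative).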

Staphylococcus aureus [7] = assay: Antibacterial activity against methicillin-resistant Staphylococcus aureus USA400 infected in mouse J774 cells assessed as log reduction in intracellular growth at 8 ug/ml incubated for 18 to 22 hrs; assay type: functional; conditions: dose 8 µg/ml; time 18-22 hrs
Outline: (§2)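 J774 murine macrophages grown in DMEM with 10% FBS at 37 °C, 5% CO2. Cells infected with MRSA USA400 at MOI about 10:1 for 1 h, then washed with gentamicin to remove extracellular bacteria. Agents added at 8 or 16 μg/mL in triplicate, with DMSO vehicle control, for 24 h. Cells lysed with 0.1% Triton-X, lysates plated on tryptic soy agar, and CFU counted after 18-22 h at 37 °C. Analysed by two-way ANOVA with Dunnett's test.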

Staphylococcus aureus [8] = assay: Synergistic antibacterial activity against methicillin-resistant Staphylococcus aureus ATCC 33592 assessed as fractional inhibitory concentration index in presence of methicillin by checkerboard assay; assay type: functional
Staphylococcus aureus [9] = assay: Antibacterial activity against methicillin-resistant Staphylococcus aureus NRS484 assessed as inhibition of visible bacterial growth incubated for 18 to 20 hrs by CLSI method; assay type: functional; conditions: time 18-20 hrs; outline: as §1
[10] = system: Staphylococcus epidermidis; assay: Antibacterial activity against Staphylococcus epidermidis NRS101 assessed as inhibition of visible bacterial growth incubated for 18 to 20 hrs by CLSI method; assay type: functional; conditions: time 18-20 hrs
Outline: (§3)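 Broth microdilution per CLSI. Strains grown aerobically overnight on TSA at 37 °C, suspended to 0.5 McFarland, diluted in CAMHB to about 5×10^5 CFU/mL. Agents serially diluted across plate; aerobic incubation 37 °C for 18-20 h. MIC = lowest concentration completely preventing visible growth.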

Staphylococcus aureus [11] = assay: Antibacterial activity against methicillin-resistant Staphylococcus aureus NRS384 assessed as inhibition of visible bacterial growth incubated for 18 to 20 hrs by CLSI method; assay type: functional; conditions: time 18-20 hrs; outline: as §1
J774 = assay: Cytotoxicity against mouse J774 cells assessed as reduction in cell viability at 32 ug/ml incubated for 24 hrs by MTS assay; assay type: cell-based; conditions: j774, 24 h, dose 32 µg/ml
Enterococcus faecalis [12] = assay: Antibacterial activity against vancomycin- resistant Enterococcus faecalis ATCC 700221 assessed as inhibition of visible bacterial growth incubated for 18 to 20 hrs by CLSI method; assay type: functional; conditions: time 18-20 hrs; outline: as §1
Staphylococcus aureus [13] = assay: Antibacterial activity against methicillin-resistant Staphylococcus aureus USA400 infected in mouse J774 cells assessed as log reduction in intracellular growth at 16 ug/ml incubated for 18 to 22 hrs; assay type: functional; conditions: dose 16 µg/ml; time 18-22 hrs; outline: as §2
Streptococcus pneumoniae [14] = assay: Antibacterial activity against […] Streptococcus pneumoniae ATCC 700677 assessed as inhibition of visible bacterial growth incubated for 18 to 20 hrs by CLSI method; assay type: functional; conditions: time 18-20 hrs; outline: as §1
Staphylococcus aureus [15] = assay: Antibacterial activity against methicillin-resistant Staphylococcus aureus NRS383 assessed as inhibition of visible bacterial growth incubated for 18 to 20 hrs by CLSI method; assay type: functional; conditions: time 18-20 hrs; outline: as §1
Staphylococcus aureus [16] = assay: Synergistic antibacterial activity against methicillin-resistant Staphylococcus aureus ATCC 33592 assessed as fractional inhibitory concentration index in presence of linezolid by checkerboard assay; assay type: functional
Staphylococcus aureus [17] = assay: Antibacterial activity against methicillin-sensitive Staphylococcus aureus ATCC 6538 assessed as inhibition of visible bacterial growth incubated for 18 to 20 hrs by CLSI method; assay type: functional; conditions: time 18-20 hrs; outline: as §1
Escherichia coli = assay: Antibacterial activity against Escherichia coli ATCC 25404 assessed as inhibition of visible bacterial growth at 16 ug/ml incubated for 18 to 20 hrs by CLSI method; assay type: functional, organism-based; conditions: B ATCC 25404, dose 16.0 µg/ml, time 18-20 hrs; outline: as §1
Caco-2 = assay: Cytotoxicity against human Caco2 cells assessed as reduction in cell viability at 128 ug/ml incubated for 2 hrs by MTS assay; assay type: cell-based; conditions: caco-2, 2 h, dose 128 µg/ml
Streptococcus pneumoniae [18] = assay: Antibacterial activity against cephalosporin-resistant Streptococcus pneumoniae ATCC 51916 assessed as inhibition of visible bacterial growth incubated for 18 to 20 hrs by CLSI method; assay type: functional; conditions: time 18-20 hrs; outline: as §1
Staphylococcus aureus [19] = assay: Synergistic antibacterial activity against methicillin-resistant Staphylococcus aureus ATCC 33592 assessed as fractional inhibitory concentration index in presence of daptomycin by checkerboard assay; assay type: functional
Staphylococcus aureus [20] = assay: Antibacterial activity against vancomycin-resistant Staphylococcus aureus 12 assessed as inhibition of visible bacterial growth incubated for 18 to 20 hrs by CLSI method; assay type: functional; conditions: time 18-20 hrs; outline: as §1
Staphylococcus aureus [21] = assay: Synergistic antibacterial activity against methicillin-resistant Staphylococcus aureus ATCC 33592 assessed as fractional inhibitory concentration index in presence of Vancomycin; assay type: functional
Staphylococcus aureus [22] = assay: Antibacterial activity against methicillin-resistant Staphylococcus aureus NRS123 assessed as inhibition of visible bacterial growth incubated for 18 to 20 hrs by CLSI method; assay type: functional; conditions: time 18-20 hrs; outline: as §1
Staphylococcus aureus [23] = assay: Antibacterial activity against methicillin-resistant Staphylococcus aureus NRS382 assessed as inhibition of visible bacterial growth incubated for 18 to 20 hrs by CLSI method; assay type: functional; conditions: time 18-20 hrs; outline: as §1
Staphylococcus aureus [24] = assay: Antibacterial activity against methicillin-resistant Staphylococcus aureus ATCC 33592 assessed as reduction in bacterial count at 3 x MIC incubated upto 24 hrs by time kill analysis; assay type: functional; conditions: time hrs <=24
Outline: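 Time-kill assay. […] Samples taken at 0, 2, 4, 8, 12 and 24 h, serially diluted in PBS and plated on tryptic soy agar. Viable CFU/mL counted after 18-20 h at 37 °C.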

Pseudomonas aeruginosa = assay: Antibacterial activity against Pseudomonas aeruginosa ATCC 27853 assessed as inhibition of visible bacterial growth at 16 ug/ml incubated for 18 to 20 hrs by CLSI method; assay type: functional, organism-based; conditions: dose 16.0 µg/ml, time 18-20 hrs; outline: as §1
Staphylococcus aureus [25] = assay: Antibacterial activity against methicillin-resistant Staphylococcus aureus NRS387 assessed as inhibition of visible bacterial growth incubated for 18 to 20 hrs by CLSI method; assay type: functional; conditions: time 18-20 hrs; outline: as §1
Staphylococcus aureus [26] = assay: Antibacterial activity against methicillin-resistant Staphylococcus aureus NRS483 assessed as inhibition of visible bacterial growth incubated for 18 to 20 hrs by CLSI method; assay type: functional; conditions: time 18-20 hrs; outline: as §1
Staphylococcus aureus [27] = assay: Antibacterial activity against methicillin-resistant Staphylococcus aureus NRS386 assessed as inhibition of visible bacterial growth incubated for 18 to 20 hrs by CLSI method; assay type: functional; conditions: time 18-20 hrs; outline: as §1
Staphylococcus aureus [28] = assay: Bactericidal activity against methicillin-resistant Staphylococcus aureus ATCC 33592 assessed as reduction in bacterial growth incubated for 18 hrs by CLSI method; assay type: functional
Staphylococcus aureus [29] = assay: Antibacterial activity against vancomycin-resistant Staphylococcus aureus 10 assessed as inhibition of visible bacterial growth incubated for 18 to 20 hrs by CLSI method; assay type: functional; conditions: time 18-20 hrs; outline: as §1
Staphylococcus aureus [30] = assay: Antibacterial activity against methicillin-resistant Staphylococcus aureus NRS385 assessed as inhibition of visible bacterial growth incubated for 18 to 20 hrs by CLSI method; assay type: functional; conditions: time 18-20 hrs; outline: as §1
Listeria monocytogenes = assay: Antibacterial activity against Listeria monocytogenes ATCC 19111 assessed as inhibition of visible bacterial growth incubated for 18 to 20 hrs by CLSI method; assay type: functional; conditions: time 18-20 hrs; outline: as §3

Structure (SMILES): O=C(Nc1nnc(-c2cccs2)o1)c1ccc(SC(F)F)cc1
- MIC (Staphylococcus aureus [1]): 4 µg/mL (≈ 11.3 µM)
- MIC (Staphylococcus aureus [2]): 4 µg/mL (≈ 11.3 µM)

Structure (SMILES): O=C(Nc1nnc(-c2cccs2)o1)c1ccc(F)cc1
- MIC (Staphylococcus aureus [1]): 32 µg/mL (≈ 111 µM)
- MIC (Staphylococcus aureus [2]): 32 µg/mL (≈ 111 µM)

Structure (SMILES): O=C(Nc1nnc(-c2cccs2)o1)c1ccc([N+](=O)[O-])cc1
- MIC (Staphylococcus aureus [1]): 8 µg/mL (≈ 25.3 µM)
- MIC (Staphylococcus aureus [2]): 4 µg/mL (≈ 12.6 µM)

Structure (SMILES): O=C(Nc1nnc(-c2cccs2)o1)c1ccc(SC(F)(F)F)cc1
- MIC (Staphylococcus aureus [3]): 0.5 µg/mL (≈ 1.35 µM)
- MIC (Enterococcus faecalis [4]): 4 µg/mL (≈ 10.8 µM)
- MIC (Staphylococcus aureus [5]): 0.25 µg/mL (≈ 0.673 µM)
- inhibition (Acinetobacter baumannii): inactive
- hemolysis at 1 h, 128 ug/ml [6]: 19%
- Activity (Staphylococcus aureus [7]): 0.7 log10CFU/ml
- fractional inhibitory concentration index (FICI) (Staphylococcus aureus [8]): 0.5
- MIC (Staphylococcus aureus [9]): 0.5 µg/mL (≈ 1.35 µM)
- MIC [10]: 0.25 µg/mL (≈ 0.673 µM)
- MIC (Staphylococcus aureus [11]): 0.5 µg/mL (≈ 1.35 µM)
- Activity (J774): Non-Toxic
- MIC (Enterococcus faecalis [12]): 4 µg/mL (≈ 10.8 µM)
- Activity (Staphylococcus aureus [13]): 0.9 log10CFU/ml
- MIC (Streptococcus pneumoniae [14]): 0.25 µg/mL (≈ 0.673 µM)
- MIC (Staphylococcus aureus [15]): 0.25 µg/mL (≈ 0.673 µM)
- MIC (Staphylococcus aureus [1]): 0.5 µg/mL (≈ 1.35 µM)
- fractional inhibitory concentration index (FICI) (Staphylococcus aureus [16]): 0.0625
- MIC (Staphylococcus aureus [17]): 0.5 µg/mL (≈ 1.35 µM)
- inhibition (Escherichia coli): inactive
- Activity (Caco-2): Non-Toxic
- MIC (Streptococcus pneumoniae [18]): 0.25 µg/mL (≈ 0.673 µM)
- fractional inhibitory concentration index (FICI) (Staphylococcus aureus [19]): 0.63
- MIC (Staphylococcus aureus [2]): 0.5 µg/mL (≈ 1.35 µM)
- MIC (Staphylococcus aureus [20]): 0.5 µg/mL (≈ 1.35 µM)
- fractional inhibitory concentration index (FICI) (Staphylococcus aureus [21]): 1
- MIC (Staphylococcus aureus [22]): 0.5 µg/mL (≈ 1.35 µM)
- MIC (Staphylococcus aureus [23]): 0.5 µg/mL (≈ 1.35 µM)
- Activity (Staphylococcus aureus [24]): 4.2 log10CFU/ml
- inhibition (Pseudomonas aeruginosa): inactive
- MIC (Staphylococcus aureus [25]): 0.125 µg/mL (≈ 0.337 µM)
- MIC (Staphylococcus aureus [26]): 0.5 µg/mL (≈ 1.35 µM)
- MIC (Staphylococcus aureus [27]): 0.5 µg/mL (≈ 1.35 µM)
- MBC (Staphylococcus aureus [28]): 1 µg/mL (≈ 2.69 µM)
- MIC (Staphylococcus aureus [29]): 0.5 µg/mL (≈ 1.35 µM)
- MIC (Staphylococcus aureus [30]): 2 µg/mL (≈ 5.39 µM)
- MIC (Listeria monocytogenes): 0.5 µg/mL (≈ 1.35 µM)
